Experimental data: ChEMBL document CHEMBL1926509, “Discovery of pyrazolo[1,5-a]pyridines as p110α-selective PI3 kinase inhibitors” (Bioorg Med Chem, 2012)

Key:
[1] = target: Misshapen-like kinase 1 (Homo sapiens) (UniProt Q8N4C8); assay: Inhibition of MINK1 assessed as residual activity at 1 uM
[2] = target: Insulin receptor (Homo sapiens) (UniProt P06213); assay: Inhibition of IR assessed as residual activity at 10 uM
[3] = target: Phosphatidylinositol 4,5-bisphosphate 3-kinase catalytic subunit alpha isoform (Homo sapiens, UniProt P42336, E545K); assay: Inhibition of recombinant PI3K p110alpha E545K mutant using L-alpha-phosphatidylinositol as substrate and [gamma33P]ATP after 60 mins by thin layer chromatographic technique
Phosphatidylinositol 4,5-bisphosphate 3-kinase catalytic subunit alpha isoform (Homo sapiens, UniProt P42336, E545K), sequence (P42336 whole entry E545K, canonical isoform): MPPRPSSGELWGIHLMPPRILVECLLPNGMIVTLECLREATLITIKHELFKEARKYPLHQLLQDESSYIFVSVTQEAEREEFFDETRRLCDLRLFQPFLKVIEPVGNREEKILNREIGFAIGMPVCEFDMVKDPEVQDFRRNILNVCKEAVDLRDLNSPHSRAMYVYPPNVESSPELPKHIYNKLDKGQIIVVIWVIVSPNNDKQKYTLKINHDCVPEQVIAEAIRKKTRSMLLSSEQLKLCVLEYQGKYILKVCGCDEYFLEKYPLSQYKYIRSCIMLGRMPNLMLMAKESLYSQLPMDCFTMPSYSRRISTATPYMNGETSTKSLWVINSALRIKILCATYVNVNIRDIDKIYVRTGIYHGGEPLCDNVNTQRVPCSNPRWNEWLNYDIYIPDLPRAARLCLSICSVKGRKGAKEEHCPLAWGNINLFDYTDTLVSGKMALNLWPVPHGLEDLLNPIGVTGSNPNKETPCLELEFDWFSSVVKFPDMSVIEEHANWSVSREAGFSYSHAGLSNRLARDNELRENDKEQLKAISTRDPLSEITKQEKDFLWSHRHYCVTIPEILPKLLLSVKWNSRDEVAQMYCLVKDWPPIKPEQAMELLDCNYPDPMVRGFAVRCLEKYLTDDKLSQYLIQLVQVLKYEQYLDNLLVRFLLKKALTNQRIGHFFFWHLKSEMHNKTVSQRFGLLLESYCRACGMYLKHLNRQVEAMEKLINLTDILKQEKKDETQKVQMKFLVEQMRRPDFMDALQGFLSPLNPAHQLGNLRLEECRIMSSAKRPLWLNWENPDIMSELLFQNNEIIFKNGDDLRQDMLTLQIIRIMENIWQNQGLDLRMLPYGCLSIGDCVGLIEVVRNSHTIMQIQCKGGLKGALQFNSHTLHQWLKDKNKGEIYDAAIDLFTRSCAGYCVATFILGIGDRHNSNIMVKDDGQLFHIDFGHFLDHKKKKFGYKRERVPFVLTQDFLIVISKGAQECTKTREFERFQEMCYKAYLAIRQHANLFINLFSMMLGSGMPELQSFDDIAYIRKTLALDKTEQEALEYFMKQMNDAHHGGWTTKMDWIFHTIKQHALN

[4] = Selectivity ratio of IC50 for PI3K p110beta to IC50 for PI3K p110alpha
[5] = target: Dual specificity mitogen-activated protein kinase kinase 1 (Homo sapiens) (UniProt Q02750); assay: Inhibition of MKK1 assessed as residual activity at 1 uM
Dual specificity mitogen-activated protein kinase kinase 1 (Homo sapiens), sequence (Q02750 whole entry): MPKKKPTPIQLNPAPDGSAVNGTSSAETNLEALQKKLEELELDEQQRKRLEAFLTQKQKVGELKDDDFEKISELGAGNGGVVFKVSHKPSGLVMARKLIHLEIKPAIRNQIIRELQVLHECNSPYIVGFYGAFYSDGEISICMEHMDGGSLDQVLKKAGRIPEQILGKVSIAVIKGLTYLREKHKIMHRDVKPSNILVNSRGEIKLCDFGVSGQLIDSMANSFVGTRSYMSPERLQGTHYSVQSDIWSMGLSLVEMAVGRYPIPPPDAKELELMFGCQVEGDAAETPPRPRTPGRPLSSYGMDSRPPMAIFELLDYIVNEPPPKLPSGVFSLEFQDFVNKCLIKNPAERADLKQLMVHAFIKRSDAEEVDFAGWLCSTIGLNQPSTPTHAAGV

[6] = Selectivity ratio of IC50 for PI3K p110delta to IC50 for PI3K p110alpha
[7] = Inhibition of PKA assessed as residual activity at 1 uM
[8] = target: Phosphatidylinositol 4,5-bisphosphate 3-kinase catalytic subunit beta isoform (Homo sapiens, UniProt P42338); assay: Inhibition of recombinant PI3K p110beta using L-alpha-phosphatidylinositol as substrate and [gamma33P]ATP after 60 mins by thin layer chromatographic technique
Method in brief: (§1)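 In-house recombinant class Ia PI3K isoform (0.1 µg) with L-α-phosphatidylinositol substrate in lipid kinase buffer (Tris–HCl pH 7.4, NaCl, EDTA), 1% DMSO final. Started with ATP mix (5 mM MgCl₂, 100 µM ATP plus [γ-³³P]ATP), 1 h at room temperature, stopped with 1 M HCl. Lipids extracted in two steps, separated by TLC, read by phosphorimager. Nine inhibitor concentrations; IC50 averaged over two experiments.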

[9] = target: Ribosomal protein S6 kinase alpha-1 (Homo sapiens) (UniProt Q15418); assay: Inhibition of RSK1 assessed as residual activity at 10 uM
Ribosomal protein S6 kinase alpha-1 (Homo sapiens), sequence (Q15418 whole entry, canonical isoform): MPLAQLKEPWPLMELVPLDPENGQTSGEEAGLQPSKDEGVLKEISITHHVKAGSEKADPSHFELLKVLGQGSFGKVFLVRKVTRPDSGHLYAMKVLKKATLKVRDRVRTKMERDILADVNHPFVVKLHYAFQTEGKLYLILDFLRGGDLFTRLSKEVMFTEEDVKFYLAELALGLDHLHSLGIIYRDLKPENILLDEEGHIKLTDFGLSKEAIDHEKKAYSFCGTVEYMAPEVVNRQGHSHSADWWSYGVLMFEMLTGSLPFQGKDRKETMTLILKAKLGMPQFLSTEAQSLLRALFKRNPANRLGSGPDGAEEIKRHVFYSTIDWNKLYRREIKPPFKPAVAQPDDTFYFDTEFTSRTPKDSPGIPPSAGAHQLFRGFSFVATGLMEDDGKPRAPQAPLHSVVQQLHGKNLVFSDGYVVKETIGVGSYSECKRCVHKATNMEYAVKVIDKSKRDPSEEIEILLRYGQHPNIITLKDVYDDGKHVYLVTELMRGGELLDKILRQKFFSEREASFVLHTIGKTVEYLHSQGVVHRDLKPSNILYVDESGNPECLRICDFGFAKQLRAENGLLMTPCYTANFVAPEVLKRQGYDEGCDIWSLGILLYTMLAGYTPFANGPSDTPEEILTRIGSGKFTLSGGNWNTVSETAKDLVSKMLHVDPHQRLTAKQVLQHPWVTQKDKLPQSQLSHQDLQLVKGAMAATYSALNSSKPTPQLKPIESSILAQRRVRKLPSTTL

[10] = target: Phosphatidylinositol 4,5-bisphosphate 3-kinase catalytic subunit alpha isoform (Homo sapiens, UniProt P42336, H1047R); assay: Inhibition of PI3K […] H1047R mutant-mediated PKB phosphorylation at Ser473 in human HCT116 cells after 15 mins by immunoblot analysis; assay type: cell-based, HCT-116
Phosphatidylinositol 4,5-bisphosphate 3-kinase catalytic subunit alpha isoform (Homo sapiens, UniProt P42336, H1047R), sequence (P42336 whole entry H1047R, canonical isoform): as the sequence (P42336 whole entry E545K, canonical isoform) above, with K545E, H1047R counted along it
Method in brief: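 HCT-116 cells in MEM alpha with 10% FBS and penicillin/streptomycin were seeded, grown 1 day, then serum-starved overnight. They were exposed to a range of inhibitor concentrations in DMSO (0.1% final) for 15 min, then stimulated with 500 nM insulin for 5 min. Phospho-PKB (Ser473 or Thr308) was detected by immunoblotting.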

[11] = target: Serine/threonine-protein kinase mTOR (Homo sapiens, UniProt P42345); assay: Inhibition of mTOR
[12] = target: Dual specificity mitogen-activated protein kinase kinase 1 (Homo sapiens) (UniProt Q02750); assay: Inhibition of MKK1 assessed as residual activity at 10 uM
[13] = target: High affinity nerve growth factor receptor (Homo sapiens) (UniProt P04629); assay: Inhibition of TrkA assessed as residual activity at 10 uM
Mus musculus [14] = assay: Toxicity in human HCT116 cells xenografted Rag1 knockout mouse assessed as body weight loss at 20 mg/kg, ip qd measured after 10 days relative to untreated control; assay type: organism-based, HCT-116; design: dose 20 mg/kg, route intraperitoneal; conditions: in vivo, 240 h
Method in brief: (§2)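 Female specific-pathogen-free Rag1−/− mice carrying subcutaneous HCT-116 tumours, given 20 mg/kg ip daily for 14 days in a DMSO/PEG-400/hydroxypropyl-β-cyclodextrin/water vehicle; controls received vehicle; n = 7 per group. Bodyweight recorded daily; mice culled if loss exceeded 20% of starting weight.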

[15] = Cytotoxicity against human NZOV9 cells expressing p110alpha Y1021C mutant assessed as inhibition of [3H]thymidine incorporation after 5 days; assay type: functional, cell-based
Method in brief: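 Early-passage lab-derived lines in α-MEM with insulin, transferrin, selenite and 5% FBS. Seeded at 1000 cells/well; drug added in 10-fold steps up to 20 µM. Incubated five days under 5% O₂/5% CO₂/90% N₂, with ³H-thymidine (0.04 µCi/well) over the last 6 h. Duplicates per dose; least-squares exponential fit; IC50 is the concentration giving 50% less incorporation.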

[16] = target: Mitogen-activated protein kinase 14 (Homo sapiens) (UniProt Q16539); assay: Inhibition of p38alpha assessed as residual activity at 10 uM
[17] = target: T1, Phosphatidylinositol 4,5-bisphosphate 3-kinase catalytic subunit delta isoform (Homo sapiens, UniProt O00329); assay: Inhibition of recombinant PI3K p110delta using L-alpha-phosphatidylinositol as substrate and [gamma33P]ATP after 60 mins by thin layer chromatographic technique; method in brief: as §1
T1 sequence (O00329 whole entry): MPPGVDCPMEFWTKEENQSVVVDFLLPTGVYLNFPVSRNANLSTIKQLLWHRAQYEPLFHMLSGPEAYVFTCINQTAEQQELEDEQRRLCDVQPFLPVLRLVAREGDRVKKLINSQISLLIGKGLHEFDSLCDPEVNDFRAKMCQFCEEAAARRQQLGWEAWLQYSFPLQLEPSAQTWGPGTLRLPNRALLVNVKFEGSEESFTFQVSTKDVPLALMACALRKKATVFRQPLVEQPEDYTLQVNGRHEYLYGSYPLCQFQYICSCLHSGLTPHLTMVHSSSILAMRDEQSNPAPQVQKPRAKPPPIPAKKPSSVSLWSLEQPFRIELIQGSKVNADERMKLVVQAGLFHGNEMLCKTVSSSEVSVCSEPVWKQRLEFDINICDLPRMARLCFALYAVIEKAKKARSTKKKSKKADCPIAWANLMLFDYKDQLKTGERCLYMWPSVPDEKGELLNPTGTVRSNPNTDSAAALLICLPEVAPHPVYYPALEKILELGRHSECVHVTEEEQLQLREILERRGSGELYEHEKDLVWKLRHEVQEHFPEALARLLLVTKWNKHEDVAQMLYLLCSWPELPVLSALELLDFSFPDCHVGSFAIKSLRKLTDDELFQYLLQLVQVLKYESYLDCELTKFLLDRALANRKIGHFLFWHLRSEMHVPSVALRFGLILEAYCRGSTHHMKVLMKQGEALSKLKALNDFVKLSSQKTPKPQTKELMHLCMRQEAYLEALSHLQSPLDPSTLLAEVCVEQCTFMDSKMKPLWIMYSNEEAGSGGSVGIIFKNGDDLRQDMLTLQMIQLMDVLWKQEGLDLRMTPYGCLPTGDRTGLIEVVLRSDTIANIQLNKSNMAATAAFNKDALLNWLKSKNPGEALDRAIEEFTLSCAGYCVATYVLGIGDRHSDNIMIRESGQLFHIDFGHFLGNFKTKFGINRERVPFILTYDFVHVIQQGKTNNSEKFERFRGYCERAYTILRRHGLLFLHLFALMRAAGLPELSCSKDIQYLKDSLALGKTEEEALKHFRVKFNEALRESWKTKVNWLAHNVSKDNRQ

Mus musculus [18] = assay: Toxicity in human HCT116 cells xenografted Rag1 knockout mouse assessed as body weight loss at 20 mg/kg, ip qd measured up to day 10; assay type: organism-based, HCT-116; design: dose 20 mg/kg, route intraperitoneal; conditions: in vivo; method in brief: as §2
[19] = target: Insulin receptor (Homo sapiens) (UniProt P06213); assay: Inhibition of IR assessed as residual activity at 1 uM
[20] = target: Ribosomal protein S6 kinase alpha-1 (Homo sapiens) (UniProt Q15418); assay: Inhibition of RSK1 assessed as residual activity at 1 uM

Insulin receptor (Homo sapiens), sequence (P06213 28-758 limits assumed): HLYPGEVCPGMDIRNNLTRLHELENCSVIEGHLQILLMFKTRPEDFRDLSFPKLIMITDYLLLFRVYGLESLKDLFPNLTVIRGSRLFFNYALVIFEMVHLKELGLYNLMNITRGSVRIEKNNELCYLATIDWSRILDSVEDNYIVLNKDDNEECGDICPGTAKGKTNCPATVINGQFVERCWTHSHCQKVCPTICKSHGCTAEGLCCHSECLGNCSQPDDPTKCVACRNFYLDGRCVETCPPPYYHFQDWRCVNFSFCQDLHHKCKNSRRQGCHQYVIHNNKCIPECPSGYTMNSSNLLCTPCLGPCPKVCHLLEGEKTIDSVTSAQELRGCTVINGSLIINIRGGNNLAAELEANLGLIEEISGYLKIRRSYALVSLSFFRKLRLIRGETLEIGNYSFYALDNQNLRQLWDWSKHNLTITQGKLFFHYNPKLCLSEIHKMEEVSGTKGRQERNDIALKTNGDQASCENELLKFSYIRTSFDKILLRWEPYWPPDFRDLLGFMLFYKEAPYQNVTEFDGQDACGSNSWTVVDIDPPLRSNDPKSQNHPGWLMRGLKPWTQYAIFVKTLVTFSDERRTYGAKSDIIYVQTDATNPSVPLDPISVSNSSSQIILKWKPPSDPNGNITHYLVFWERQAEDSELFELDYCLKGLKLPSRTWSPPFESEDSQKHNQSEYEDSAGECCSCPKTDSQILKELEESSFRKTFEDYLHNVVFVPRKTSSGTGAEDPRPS
Insulin receptor (Homo sapiens), sequence (P06213 763-1382 limits assumed): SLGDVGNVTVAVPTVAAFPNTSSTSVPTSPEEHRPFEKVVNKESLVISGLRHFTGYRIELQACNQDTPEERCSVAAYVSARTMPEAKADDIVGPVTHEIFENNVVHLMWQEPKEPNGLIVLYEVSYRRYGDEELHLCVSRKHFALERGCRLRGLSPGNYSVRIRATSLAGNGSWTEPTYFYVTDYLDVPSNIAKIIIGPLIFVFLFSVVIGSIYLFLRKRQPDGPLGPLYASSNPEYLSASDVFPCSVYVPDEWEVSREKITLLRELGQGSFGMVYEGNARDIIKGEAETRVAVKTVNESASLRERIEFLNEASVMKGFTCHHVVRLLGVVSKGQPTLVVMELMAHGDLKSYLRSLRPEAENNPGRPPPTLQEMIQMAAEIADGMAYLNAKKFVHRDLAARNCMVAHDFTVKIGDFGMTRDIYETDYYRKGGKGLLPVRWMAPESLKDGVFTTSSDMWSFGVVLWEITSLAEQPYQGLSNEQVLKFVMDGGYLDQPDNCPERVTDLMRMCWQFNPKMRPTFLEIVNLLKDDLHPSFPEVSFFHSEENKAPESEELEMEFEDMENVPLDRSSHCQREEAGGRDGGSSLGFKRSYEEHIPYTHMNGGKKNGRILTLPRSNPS
Misshapen-like kinase 1 (Homo sapiens), sequence (Q8N4C8 whole entry, looked up): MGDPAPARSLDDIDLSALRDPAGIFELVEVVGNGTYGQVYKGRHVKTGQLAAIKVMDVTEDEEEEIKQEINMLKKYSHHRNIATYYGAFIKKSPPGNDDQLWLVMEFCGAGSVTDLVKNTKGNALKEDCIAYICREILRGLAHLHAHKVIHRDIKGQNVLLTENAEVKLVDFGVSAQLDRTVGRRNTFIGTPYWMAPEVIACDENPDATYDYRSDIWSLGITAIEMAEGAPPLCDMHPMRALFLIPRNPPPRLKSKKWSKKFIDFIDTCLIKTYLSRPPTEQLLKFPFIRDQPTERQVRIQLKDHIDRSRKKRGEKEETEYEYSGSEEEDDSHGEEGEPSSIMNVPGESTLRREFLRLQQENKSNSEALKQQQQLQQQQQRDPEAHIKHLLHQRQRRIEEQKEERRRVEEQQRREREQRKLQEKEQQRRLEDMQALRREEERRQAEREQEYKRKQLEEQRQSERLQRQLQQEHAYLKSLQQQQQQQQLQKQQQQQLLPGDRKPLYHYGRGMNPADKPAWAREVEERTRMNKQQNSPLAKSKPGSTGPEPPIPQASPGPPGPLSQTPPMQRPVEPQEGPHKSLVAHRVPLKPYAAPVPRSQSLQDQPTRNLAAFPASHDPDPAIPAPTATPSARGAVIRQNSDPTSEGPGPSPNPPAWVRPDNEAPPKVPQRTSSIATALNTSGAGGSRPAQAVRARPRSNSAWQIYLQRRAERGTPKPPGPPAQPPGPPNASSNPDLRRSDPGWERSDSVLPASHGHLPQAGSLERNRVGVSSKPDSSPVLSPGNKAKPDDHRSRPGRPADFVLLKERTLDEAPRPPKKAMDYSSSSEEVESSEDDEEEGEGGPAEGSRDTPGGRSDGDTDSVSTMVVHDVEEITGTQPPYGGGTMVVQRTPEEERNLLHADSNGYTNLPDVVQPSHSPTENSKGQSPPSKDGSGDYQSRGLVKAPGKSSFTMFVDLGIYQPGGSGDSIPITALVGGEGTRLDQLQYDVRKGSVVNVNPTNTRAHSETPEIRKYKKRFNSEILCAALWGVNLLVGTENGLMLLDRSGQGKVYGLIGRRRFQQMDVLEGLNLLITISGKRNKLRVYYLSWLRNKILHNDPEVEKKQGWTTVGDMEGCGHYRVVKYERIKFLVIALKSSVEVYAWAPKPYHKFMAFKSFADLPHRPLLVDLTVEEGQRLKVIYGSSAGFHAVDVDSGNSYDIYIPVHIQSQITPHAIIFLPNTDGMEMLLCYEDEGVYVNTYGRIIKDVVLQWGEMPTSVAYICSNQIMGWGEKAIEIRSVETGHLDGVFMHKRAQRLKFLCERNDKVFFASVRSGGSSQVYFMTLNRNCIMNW

Compound: Cc1ccc([N+](=O)[O-])cc1S(=O)(=O)N(C)/N=C/c1cnn2ccc(C#N)cc12
- Activity [1]: 5%
- Activity [2]: 42%
- IC50 [3]: 0.7 nM
- Ratio IC50 [4]: 50
- Activity [5]: 10%
- Ratio IC50 [6]: 50
- Activity [7]: 1%
- IC50 [8]: 46 nM
- Activity [9]: 2%
- IC50 [10]: 23 nM
- IC50 [11]: 300 nM
- Activity [12]: 8%
- Activity [13]: 13%
- Activity (Mus musculus [14]): 15%
- IC50 [15]: 1400 nM
- Activity [16]: 9%
- IC50 [17]: 49 nM
- Activity (Mus musculus [18]): Non-toxic
- Activity [19]: 55%
- Activity [20]: 4%
